This passage reports MIC results from ChEMBL document CHEMBL3272355, “Structure--activity relationships in cephalosporins prepared from penicillins. 1. 7beta-Acylamino derivatives of 3-benzyl- and 3-(3-pyridylmethyl)ceph-3-em-4-carboxylic acids” (1977).

The subject of assay [1] is Staphylococcus aureus. As to the kind of experiment: Antibacterial activity against Staphylococcus aureus Oxford assessed as growth inhibition after 18 hrs by serial dilution method. In kind it is functional. The essentials: (§1)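 Agar dilution MIC: serial dilutions in nutrient agar, each spot-inoculated with 0.001 mL of undiluted overnight broth culture. MIC read after 18 h incubation at 37 °C.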

Assay [2] concerns Staphylococcus aureus. The experiment in a line: Antibacterial activity against beta-lactamase producing benzylpenicillin-resistant Staphylococcus aureus Russell assessed as growth inhibition after 18 hrs by serial dilution method. In kind it is functional.
The subject of the next assay is Escherichia coli. The experiment in a line: Antibacterial activity against Escherichia coli assessed as growth inhibition after 18 hrs by serial dilution method. The class given is functional. The essentials: as §1
The next assay has as its system Salmonella typhi. As to the kind of experiment: Antibacterial activity against Salmonella typhi assessed as growth inhibition after 18 hrs by serial dilution method. The class given is functional, Salmonella enterica subsp. enterica serovar Typhi. Particulars: Salmonella enterica.
Another assay concerns Shigella sonnei. As to the kind of experiment: Antibacterial activity against Shigella sonnei assessed as growth inhibition after 18 hrs by serial dilution method. In kind it is functional. The method, boiled down:
as §1

For another assay, the system named is Klebsiella aerogenes. The experiment in a line: Antibacterial activity against Klebsiella aerogenes assessed as growth inhibition after 18 hrs by serial dilution method. The class given is functional. The essentials: as §1
The next assay deals with Proteus mirabilis. The experiment in a line: Antibacterial activity against Proteus mirabilis assessed as growth inhibition after 18 hrs by serial dilution method. The class given is functional. The essentials:
as §1

In brackets after ≈: the same amount, converted by molar mass.

Broadly, the MIC is the lowest concentration that inhibits growth of the organism. Turning to `O=C(Cn1ncnn1)N[C@@H]1C(=O)N2C(C(=O)O)=C(Cc3ccccc3)CS[C@H]12`, the MIC with Staphylococcus aureus [1] was 0.12 µg/mL (≈ 0.3 µM); in the assay with Staphylococcus aureus [2], 1.25 µg/mL (≈ 3.12 µM); in the assay with Escherichia coli, > 500 µg/mL; in the assay with Salmonella typhi, > 500 µg/mL; with Shigella sonnei, 125 µg/mL (≈ 312 µM); in the assay on Klebsiella aerogenes it was 500 µg/mL (≈ 1250 µM). Besides, the MIC in the assay on Proteus mirabilis turned out to be 125 µg/mL (≈ 312 µM).

With `C[C@@H](N)C(=O)N[C@@H]1C(=O)N2C(C(=O)O)=C(Cc3ccccc3)CS[C@H]12`, the MIC in the assay on Staphylococcus aureus [1] was 5 µg/mL (≈ 13.8 µM); with Staphylococcus aureus [2] it was 10 µg/mL (≈ 27.7 µM); in the assay with Escherichia coli, > 100 µg/mL; with Salmonella typhi it was > 100 µg/mL; in the assay with Shigella sonnei, > 100 µg/mL; in the assay on Klebsiella aerogenes, > 100 µg/mL. Further, in the assay with Proteus mirabilis, the minimal inhibitory concentration (MIC) was > 100 µg/mL.

As to `N[C@@H](C(=O)N[C@@H]1C(=O)N2C(C(=O)O)=C(Cc3ccccc3)CS[C@H]12)C1CC1`, the MIC in the assay with Staphylococcus aureus [1] is 5 µg/mL (≈ 12.9 µM); in the assay with Staphylococcus aureus [2] it was 12.5 µg/mL (≈ 32.3 µM); with Escherichia coli, > 250 µg/mL; with Salmonella typhi, > 250 µg/mL; in the assay with Shigella sonnei it was > 250 µg/mL; in the assay on Klebsiella aerogenes it was > 250 µg/mL. In addition, in the assay on Proteus mirabilis, the MIC is > 250 µg/mL.

As for `N[C@@H](C(=O)N[C@@H]1C(=O)N2C(C(=O)O)=C(Cc3ccccc3)CS[C@H]12)c1ccc(O)cc1`, the MIC in the assay with Staphylococcus aureus [1] was found to be 0.12 µg/mL (≈ 0.273 µM); in the assay on Staphylococcus aureus [2] it was 1.25 µg/mL (≈ 2.84 µM); with Escherichia coli, 12.5 µg/mL (≈ 28.4 µM); in the assay on Salmonella typhi it was 5 µg/mL (≈ 11.4 µM); in the assay on Shigella sonnei, 12.5 µg/mL (≈ 28.4 µM); in the assay on Klebsiella aerogenes it was 5 µg/mL (≈ 11.4 µM). Moreover, the MIC in the assay on Proteus mirabilis stood at 25 µg/mL (≈ 56.9 µM).

Take `O=C(COc1ccccc1)N[C@@H]1C(=O)N2C(C(=O)O)=C(Cc3cccnc3)CS[C@H]12`: the minimum inhibitory concentration (MIC) in the assay on Staphylococcus aureus [1] stood at 0.02 µg/mL (≈ 0.047 µM); in the assay with Staphylococcus aureus [2] it was 0.12 µg/mL (≈ 0.282 µM); in the assay on Escherichia coli it was 500 µg/mL (≈ 1180 µM); in the assay on Salmonella typhi, 500 µg/mL (≈ 1180 µM); in the assay with Shigella sonnei, 500 µg/mL (≈ 1180 µM); with Klebsiella aerogenes it was 500 µg/mL (≈ 1180 µM). Further, the MIC with Proteus mirabilis was found to be 125 µg/mL (≈ 294 µM).

For `CCSCC(=O)N[C@@H]1C(=O)N2C(C(=O)O)=C(Cc3cccnc3)CS[C@H]12`, the minimum inhibitory concentration (MIC) with Staphylococcus aureus [1] is 0.05 µg/mL (≈ 0.127 µM); in the assay with Staphylococcus aureus [2] it was 1.25 µg/mL (≈ 3.18 µM); in the assay with Escherichia coli, 50 µg/mL (≈ 127 µM); in the assay on Salmonella typhi, 50 µg/mL (≈ 127 µM); in the assay on Shigella sonnei it was 50 µg/mL (≈ 127 µM); in the assay with Klebsiella aerogenes, 50 µg/mL (≈ 127 µM). Further, in the assay with Proteus mirabilis, the MIC was determined as 25 µg/mL (≈ 63.5 µM).

In the case of `O=C(O)C1=C(Cc2cccnc2)CS[C@@H]2[C@H](NC(=O)[C@H](O)c3ccccc3)C(=O)N12`, the MIC in the assay on Staphylococcus aureus [1] was found to be 0.25 µg/mL (≈ 0.588 µM); with Staphylococcus aureus [2], 12.5 µg/mL (≈ 29.4 µM); in the assay with Escherichia coli, 2.5 µg/mL (≈ 5.88 µM); with Salmonella typhi, 2.5 µg/mL (≈ 5.88 µM); in the assay on Shigella sonnei, 2.5 µg/mL (≈ 5.88 µM); in the assay with Klebsiella aerogenes, 2.5 µg/mL (≈ 5.88 µM). Besides, in the assay with Proteus mirabilis, the MIC is 5 µg/mL (≈ 11.8 µM).

In the case of `O=C(Cc1ccncc1)N[C@@H]1C(=O)N2C(C(=O)O)=C(Cc3cccnc3)CS[C@H]12`, the MIC in the assay with Staphylococcus aureus [1] came out at 0.12 µg/mL (≈ 0.292 µM); in the assay on Staphylococcus aureus [2] it was 25 µg/mL (≈ 60.9 µM); in the assay on Escherichia coli, 25 µg/mL (≈ 60.9 µM); with Salmonella typhi, 10 µg/mL (≈ 24.4 µM); with Shigella sonnei, 25 µg/mL (≈ 60.9 µM); with Klebsiella aerogenes, 10 µg/mL (≈ 24.4 µM). In addition, the MIC in the assay with Proteus mirabilis worked out at 10 µg/mL (≈ 24.4 µM).

In the case of `O=C(CSc1ccncc1)N[C@@H]1C(=O)N2C(C(=O)O)=C(Cc3cccnc3)CS[C@H]12`, the MIC in the assay with Staphylococcus aureus [1] is < 0.02 µg/mL; in the assay on Staphylococcus aureus [2] it was 1 µg/mL (≈ 2.26 µM); in the assay on Escherichia coli, 25 µg/mL (≈ 56.5 µM); in the assay on Salmonella typhi, 10 µg/mL (≈ 22.6 µM); with Shigella sonnei, 25 µg/mL (≈ 56.5 µM); in the assay on Klebsiella aerogenes it was 5 µg/mL (≈ 11.3 µM). In addition, in the assay with Proteus mirabilis, the MIC amounted to 100 µg/mL (≈ 226 µM).

On to `O=C(O)C1=C(Cc2cccnc2)CS[C@@H]2[C@H](NC(=O)C(C(=O)Oc3ccccc3)c3cccs3)C(=O)N12` (some centres not stated), for which the MIC in the assay with Staphylococcus aureus [1] turned out to be 12.5 µg/mL (≈ 23.3 µM); with Escherichia coli it was 12.5 µg/mL (≈ 23.3 µM); with Salmonella typhi, 50 µg/mL (≈ 93.4 µM); with Shigella sonnei, 12.5 µg/mL (≈ 23.3 µM); in the assay with Klebsiella aerogenes, 12.5 µg/mL (≈ 23.3 µM); with Proteus mirabilis it was 12.5 µg/mL (≈ 23.3 µM).

In the case of `N[C@@H](C(=O)N[C@@H]1C(=O)N2C(C(=O)O)=C(Cc3cccnc3)CS[C@H]12)C1CC1`, the MIC with Staphylococcus aureus [1] stood at 5 µg/mL (≈ 12.9 µM); in the assay with Staphylococcus aureus [2], 12.5 µg/mL (≈ 32.2 µM); in the assay with Escherichia coli it was 500 µg/mL (≈ 1290 µM); in the assay with Salmonella typhi, 250 µg/mL (≈ 644 µM); with Shigella sonnei it was 250 µg/mL (≈ 644 µM); in the assay on Klebsiella aerogenes, 250 µg/mL (≈ 644 µM). Also, in the assay with Proteus mirabilis, the MIC is 500 µg/mL (≈ 1290 µM).

For the compound `NC(C(=O)N[C@@H]1C(=O)N2C(C(=O)O)=C(Cc3cccnc3)CS[C@H]12)c1cccs1` (some centres not stated), the MIC came out at 0.5 µg/mL (≈ 1.16 µM) in the assay with Staphylococcus aureus [1]; 5 µg/mL (≈ 11.6 µM) in the assay with Staphylococcus aureus [2]; 12.5 µg/mL (≈ 29 µM) in the assay with Escherichia coli; 2.5 µg/mL (≈ 5.81 µM) in the assay on Salmonella typhi; 5 µg/mL (≈ 11.6 µM) in the assay with Shigella sonnei; 5 µg/mL (≈ 11.6 µM) in the assay on Klebsiella aerogenes. For the same compound, the MIC with Proteus mirabilis is 12.5 µg/mL (≈ 29 µM).

As for `O=C(Cc1cccs1)N[C@@H]1C(=O)N2C(C(=O)O)=C(Cc3cccnc3)CS[C@H]12`, the MIC in the assay with Staphylococcus aureus [1] was found to be 0.05 µg/mL (≈ 0.12 µM); with Staphylococcus aureus [2], 10 µg/mL (≈ 24.1 µM); with Escherichia coli, 25 µg/mL (≈ 60.2 µM); with Salmonella typhi, 5 µg/mL (≈ 12 µM); in the assay with Shigella sonnei, 25 µg/mL (≈ 60.2 µM); with Klebsiella aerogenes it was 25 µg/mL (≈ 60.2 µM). For the same compound, the MIC in the assay on Proteus mirabilis came to 25 µg/mL (≈ 60.2 µM).

For the compound `NC(CC(=O)N[C@@H]1C(=O)N2C(C(=O)O)=C(Cc3cccnc3)CS[C@H]12)C1CC=CCC1` (mixture of isomers), the MIC with Staphylococcus aureus [1] stood at 0.5 µg/mL; in the assay on Staphylococcus aureus [2], 1.25 µg/mL; in the assay on Escherichia coli it was 125 µg/mL; with Salmonella typhi, 125 µg/mL; in the assay with Shigella sonnei it was 125 µg/mL; in the assay with Klebsiella aerogenes it was 125 µg/mL. The MIC in the assay with Proteus mirabilis was found to be 250 µg/mL.
